Laboratory results from paper PMC2842018 (European journal of nuclear medicine and molecular imaging, 2008).

Tests used:
[1] = tested on: glioblastoma; settings: glioblastoma patients, radiotherapy plus temozolomide; ref [1]; cited from earlier work
[2] = tested on: α3 integrin; settings: ovarian cancer, ref [7]; cited from earlier work
[3] = tested on: U-87MG cells (α3 integrin); assay: Fluorescence microscopy of U-87MG cells stained with biotinylated LXY1; assay type: cell-based, human
How it was run: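 U-87MG cells at 80–90% confluence were dissociated with 0.05% trypsin-EDTA. Each sample (3×10⁵ cells) was incubated with biotinylated peptide in PBS with 10% FBS and 1 mM MnCl2 for 30 min on ice, washed three times, given streptavidin-Alexa488 for 30 min and washed once. Cells were cytospun onto slides (2000 rpm, 2 min), mounted with DAPI medium and viewed by fluorescence microscopy. For blocking, unlabeled peptide or anti-α3 integrin antibody (clone P1B5) was co-incubated.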

Cn1nnc2c(C(N)=O)ncn2c1=O [temozolomide]
median survival [1]: 14.6 months

cDGXGXXc
binding preference and specificity [2]: bind preferentially to ovarian cancer with high specificity against α3 integrin

cdGLGBNc (disulfide) [LXY1]
blocking of cell staining by biotinylated LXY1 ([3]; excess unlabeled LXY1 or anti-α3 antibody (clone P1B5) as blocker, streptavidin-Alexa488): almost completely abolished

cdGLGBNc-linker-linker-Biotin (disulfide) [LXY1-biotin]
staining of U-87MG cells ([3]; biotinylated LXY1 30 min, streptavidin-Alexa488 30 min, DAPI counterstain): Strong staining
